Source: PubChem BioAssay (The Scripps Research Institute Molecular Screening Center)
CHO parental Ca – signal in parental CHO cells, OX1R antagonist counter-screen; parental CHO-K1, ATP-induced calcium, Fluo-8 fluorescence; inhibition, % at 5.6 µM; actives 0.63% (n = 330,000);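 active means inhibition above that plate's mean sample inhibition plus 3 SD, cut at about 26% in these data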;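 further: 0% = ATP-challenged DMSO wells and 100% = DMSO wells without ATP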
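Material: parental CHO cells / Compound: single nominal dose of 5.6 µM per compound / Signal: Fluo-8 fluorescence / Replicates: singlicate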
TAAR1 agonist – agonists of human TAAR1; Q96RJ0; CHO RD-HGA16 TAAR1, Fluo-8 calcium fluorescence; vehicle wells 0%, saturating PEA agonist 100%; activation, % at 3 µM; actives 0.99% (n = 360,000);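 active means activation above the mean activation of all test compounds in the run plus 3 SD, cut at about 38% in these data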
Target sequence (Q96RJ0 whole entry, looked up): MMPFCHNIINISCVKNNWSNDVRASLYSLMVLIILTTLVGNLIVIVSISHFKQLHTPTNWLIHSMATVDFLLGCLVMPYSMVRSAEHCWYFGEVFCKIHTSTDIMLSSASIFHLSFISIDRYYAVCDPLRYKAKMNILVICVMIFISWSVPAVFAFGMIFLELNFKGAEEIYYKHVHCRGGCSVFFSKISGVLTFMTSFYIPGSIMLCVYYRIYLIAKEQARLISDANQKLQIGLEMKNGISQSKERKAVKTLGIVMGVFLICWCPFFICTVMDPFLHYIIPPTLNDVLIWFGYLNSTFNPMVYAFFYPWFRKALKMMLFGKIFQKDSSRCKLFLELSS
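Benchmarks: low control DMSO, high control PEA (EC100); System: CHO RD-HGA16 cells carrying human TAAR1 plus Gα16; Detection: Fluo-8 fluorescence, 5 s baseline then 140 s kinetic read; Schedule: 17-24 h plating, Fluo-8 75 min 37 °C, 30 min RT; Read-out basis: % activation from peak over basal fluorescence ratio, DMSO-to-PEA scaled.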
OX1R antag-1 – blocks the human orexin 1 receptor | CHO/OX1R cells, Fluo-8 calcium fluorescence, orexin A | inhibition, % at 5 µM | actives 0.43% (n = 330,000) | AID 434989;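 active means inhibition above its plate's threshold, mean inhibition of all tested compounds on the plate plus 3 SD, cut at about 37% in these data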;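 further: 0% = orexin A challenge wells and 100% = SB-334867-A antagonist wells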
Target sequence (O43613 whole entry, looked up): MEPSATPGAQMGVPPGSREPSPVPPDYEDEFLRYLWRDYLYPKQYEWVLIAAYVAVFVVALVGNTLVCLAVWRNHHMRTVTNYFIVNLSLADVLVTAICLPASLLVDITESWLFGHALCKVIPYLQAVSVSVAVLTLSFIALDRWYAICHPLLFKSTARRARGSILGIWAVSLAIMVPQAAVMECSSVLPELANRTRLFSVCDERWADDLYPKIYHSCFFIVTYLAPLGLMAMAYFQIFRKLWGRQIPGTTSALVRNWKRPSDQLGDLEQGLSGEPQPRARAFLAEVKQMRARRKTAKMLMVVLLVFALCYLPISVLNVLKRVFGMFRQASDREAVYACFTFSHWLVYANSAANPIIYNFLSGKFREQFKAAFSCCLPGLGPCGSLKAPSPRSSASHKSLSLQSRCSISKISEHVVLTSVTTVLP
OX1R antag-2 – blocks the human orexin 1 receptor; O43613; OX1R-expressing cells, FRET antagonist read-out; inhibition, % at 6.6 µM; actives 1.8% (n = 330,000); in the data active means inhibition mostly above about 38%, no sharp cut-off; inactive means mostly below about 40%;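 further: 0% = agonist challenge alone and 100% = reference antagonist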
TAAR1 antag – human TAAR1 antagonism; Q96RJ0; CHO RD-HGA16 TAAR1, Fluo-8 calcium fluorescence, antagonist; inhibition, % at 3 µM; actives 1.5% (n = 360,000); AID 624466;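 active means inhibition above a per-plate cutoff, the mean inhibition of test compounds on that plate plus 3 SD, cut at about 49% in these data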;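 further: 0% = DMSO plus EC80 beta-PEA response and 100% = DMSO alone without agonist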
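System: CHO RD-HGA16 cells bearing hTAAR1. Reagent: EC80 β-phenethylamine stimulus. Schedule: seeding 17-24 h prior, 75-min 37 °C, 30-min RT dye loading. Signal: Fluo-8 intracellular calcium dye fluorescence, real-time kinetic reads. Read-out: % inhibition from peak post-agonist over basal fluorescence ratio. Benchmarks: vehicle wells and EC80 agonist wells. Replicates: n of 1.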
nonsel antag count – nonselective antagonist in TAAR1 antagonist counter-screen | actives 77% (n = 2,400) | counterscreen cell line, calcium fluorescence, antagonist mode | shares compounds with TAAR1 antag | AID 651780 | inhibition, % at 3 µM; in the data active means inhibition above about 22%;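 further: CHO-Ga16 host cells stimulated with ATP at an EC80 level; 0% = agonist EC80 plus vehicle and 100% = vehicle without agonist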
TAAR1 ant conf – confirmation of human TAAR1 antagonists. shares compounds with TAAR1 antag. TAAR1-expressing cells, fluorescence antagonist read-out. inhibition, % at 3 µM. actives 40% (n = 2,400); in the data active means inhibition above about 49%;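 further: CHO-Ga16 host cells challenged with agonist PEA near its EC80; 0% = agonist at EC80 plus vehicle and 100% = vehicle with no agonist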
Ga16 ag counter – nonselective Ga16 agonist in TAAR1 antagonist counter-screen | shares compounds with TAAR1 antag | Ga16-expressing cells, calcium fluorescence, agonist counterscreen | activation, % at 3 µM | actives 18% (n = 2,400) | AID 651953; in the data active means activation above about 12%;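 further: 0% = vehicle wells and 100% = saturating stimulus response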
TAAR1 ag count – activates human TAAR1 in antagonist counter-screen | shares compounds with TAAR1 antag | activation, % at 3 µM | hTAAR1 cell line, fluorescence activation, agonist mode | AID 651955 | actives 2% (n = 2,400); in the data active means activation above about 37%;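 further: CHO cells stably expressing TAAR1 with calcium dye readout; 0% = DMSO vehicle and 100% = full agonist response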
The depositor's hits bear a star; . = no result given. A selection: hits, their analogues and other compounds. The true share with any hit is near 4%.

SMILES	CHO parental Ca	TAAR1 agonist	OX1R antag-1	OX1R antag-2	TAAR1 antag	nonsel antag count	TAAR1 ant conf	Ga16 ag counter	TAAR1 ag count
COc1ccc(OC)c(-c2cc(C(=O)Nc3ccccc3C(N)=O)c3ccccc3n2)c1	-33.9	20.6	-18.9	21.9	75.9*	34.5*	54.0*	10.6	9.5
C=CC[C@@H](CC(=O)N(CCO)Cc1ccccc1)C(=O)N[C@H](COC(=O)[C@@H](CC=C)Cc1ccc(F)cc1)c1ccccc1	-13.4	14.0	13.5	15.6	61.0*	16.6	24.8	14.0*	11.7
COc1ccc(NC(=O)c2cc(-c3ccc(C)o3)nc3ccccc23)c(OC)c1	-26.8	7.3	-31.7	5.4	75.0*	32.5*	45.9	9.2	6.2
COCCOC(=O)c1c(C)oc2ccc(OC(=O)c3c(OC)cccc3OC)cc12	-14.7	9.8	-44.3	29.0	51.1*	32.1*	43.5	6.0	5.2
Cc1ccc(CSc2ccc3nnc(-c4ccccn4)n3n2)cc1	-11.7	1.9	-24.6	5.2	60.9*	24.6*	34.7	5.7	6.0
COc1cc(C(=O)Nc2cccc(-c3nnc(-c4ccco4)o3)c2)ccc1OC(C)=O	-24.5	15.8	-26.7	23.4	64.1*	26.3*	45.0	7.4	7.6
COc1cc(/C=N/NC(=O)c2cc(-c3c(C)nn(-c4ccccc4)c3C)n[nH]2)ccc1O	-18.9	6.7	-13.4	16.3	54.2*	27.5*	40.8	6.2	5.6
O=C(CN1c2ccccc2Sc2ccccc21)NNC(=O)Nc1cccc(Cl)c1	-5.6	0.9	-19.3	14.3	58.4*	13.3	36.7	-0.3	1.9
COc1ccc(-n2cc(-c3ccccc3)c3c(NN4CCOCC4)ncnc32)cc1	-6.9	15.3	-16.8	27.4	56.3*	25.3*	39.5	11.0	13.7
NC(=O)C1CCN(C(=O)c2cc(-c3ccc(Cl)s3)nc3ccccc23)CC1	-12.3	12.4	-8.6	2.3	59.9*	32.3*	43.9	10.6	12.6
O=C(COC(=O)c1ccc(O)cc1O)Nc1cc(-c2ccccc2)nn1-c1ccccc1	9.4	11.7	2.7	25.4	71.5*	35.1*	38.4	8.5	10.8
CSc1ccccc1NC(=O)CN(C)C(=O)CNC(=O)c1ccc(Oc2ccccc2)cc1	.	4.8	.	.	10.2	.	.	.	.
O=C(c1ccncc1)c1ccc(N2CCN(C3CC(=O)N(Cc4cccs4)C3=O)CC2)cc1 (stereo not given)	-4.0	15.6	0.6	38.7	58.5*	35.7*	50.3*	13.6*	11.2
Cc1nc2ccccc2c2oc(C(=O)NCC3COc4ccccc4O3)cc12 (stereo not given)	41.1*	4.0	10.0	85.1*	54.5*	35.5*	41.6	9.5	8.3
COC(=O)[C@]12C[C@H](CC(=O)NCc3ccc(C)o3)C(=O)N(Cc3ccccc3)C1=C[C@H](C1CCCC1)O[C@@H]2C	.	-2.4	.	.	-38.2	.	.	.	.
Oc1ccc(C2C[C@H]3CC[C@@H]2C3)cc1O (stereo not given in full)	-7.1	17.1	-10.6	1.0	-18.5	.	.	.	.
CC(=O)OCC(=O)Nc1ccc([N+](=O)[O-])cc1Cl	-7.2	-1.3	1.3	38.2	4.0	.	.	.	.
CCN1C(=O)/C(=C\C=C\c2ccccc2[N+](=O)[O-])SC1=S	.	4.6	.	.	1.8	.	.	.	.
COc1ccc(-c2nc3ccc(Cl)cn3c2Cc2cccc(F)c2)cc1OC	.	0.3	.	.	-11.6	.	.	.	.
O=C(Nc1cccc(Cl)c1)O/N=C\c1ccncc1	-14.2	13.6	7.8	-0.4	3.1	.	.	.	.
COc1ccc(-c2cc(C(=O)Nc3c(C)n(C)n(-c4ccccc4)c3=O)c3ccccc3n2)c(OC)c1	-30.1	8.1	-27.9	14.3	53.4*	25.7*	37.0	6.6	10.6
O=C1c2ccccc2-c2onc3ccc(N4CCCC4)c1c23	.	35.2	.	.	40.0	.	.	.	.
c1ccc(N2[C@@H]3c4ccccc4C[C@H]2c2ccccc23)cc1	.	-2.9	.	.	-57.6	.	.	.	.
N#Cc1c(-c2cccc([N+](=O)[O-])c2)nc2n(c1=O)CCS2	1.6	3.5	-11.1	39.9	0.9	.	.	.	.
COc1ccc(NC(=O)c2cc(-c3ccc(F)cc3OC)n[nH]2)c(OC)c1	.	9.6	.	.	66.3*	32.2*	48.4	5.7	4.1
SMILES	CHO parental Ca	TAAR1 agonist	OX1R antag-1	OX1R antag-2	TAAR1 antag	nonsel antag count	TAAR1 ant conf	Ga16 ag counter	TAAR1 ag count
O=C(CN1C2CCCC1CC(NC(=O)C1CCCCC1)C2)NCc1ccc(F)cc1 (stereo not given)	-20.1	0.8	-26.3	6.9	-2.6	.	.	.	.
Cc1c(NC(=O)CSc2ccc(Cl)cc2)cccc1-c1nc2ncccc2o1	-17.0	10.9	-36.7	13.2	59.5*	31.3*	45.7	11.0	9.6
CCNC(=O)c1cc2c(c(-c3cccc(-c4ccccc4F)c3)n1)[C@H](CCO)N(C(=O)CC)C2	.	2.0	.	.	-11.6	.	.	.	.
O=C(CCc1ccccc1)N/N=C/c1cccc(O)c1	-14.1	-0.8	-20.8	22.5	3.5	.	.	.	.
Cc1ccc(-c2cc(C(=O)N3CCN(c4ccccc4O)CC3)c3ccccc3n2)cc1	-14.0	6.7	-24.8	3.2	62.4*	35.8*	43.6	6.1	1.7
Cc1ccc(C)c(NC(=O)C(Sc2nc3ccccc3c(=O)n2CC(C)C)c2ccccc2)c1 (stereo not given)	-9.1	6.5	-24.2	16.1	55.9*	28.3*	50.3*	2.6	1.2
Cc1ccc(C(=O)Nc2cccc(C(F)(F)F)c2)cc1Nc1ncnc2nc[nH]c12	-3.7	4.0	-13.0	15.5	51.8*	32.0*	40.7	6.2	1.0
Cc1noc(C)c1CSCC(=O)Nc1nc(-c2ccc(F)c(F)c2)cs1	28.0	9.8	21.3	29.7	81.5*	49.2*	58.0*	9.4	4.1
COc1ccc(Cl)cc1NC(=O)Cn1c(C)csc1=O	-10.4	0.2	-10.2	2.3	-8.7	.	.	.	.
Cc1nc(N2CCN(c3ccccn3)CC2)c2c(C)c(C(=O)N3CCN(c4ccccc4F)CC3)sc2n1	-14.2	-0.1	-30.1	17.2	26.8	.	.	.	.
Nc1[nH]c(C(=O)c2ccccc2)c(-c2ccc(Cl)c(F)c2)c1C(=O)c1c[nH]c2ccccc12	.	-0.4	.	.	-1.5	.	.	.	.
O=[N+]([O-])c1cccc(-c2ccc(/C=N/Nc3nc(N4CCCCC4)nc(N4CCCCC4)n3)o2)c1	-18.8	6.1	-47.5	17.0	51.7*	19.0	34.9	4.5	6.3
